Data published in ChEMBL document CHEMBL4007382 (Eur J Med Chem, 2017).

What was measured:
[1] = target: Acetylcholinesterase (Homo sapiens, UniProt P22303); experiment: Inhibition of human erythrocytes AChE using S-acetylthiocholine iodide as substrate preincubated for 60 mins followed by substrate addition measured after 5 mins by Ellman's method
[2] = tested on: Mus musculus; experiment: Cardiotoxicity in Kunming mouse assessed as change in heart rate at 20 mg/kg, ip measured after 13 mins by electrocardiogram (reference value: -37.85 +/- 14.54); format: toxicity, organism-based; conditions: in vivo
[3] = tested on: Mus musculus; experiment: Cardiotoxicity in Kunming mouse assessed as change in heart rate at 20 mg/kg, ip measured after 3 mins by electrocardiogram (reference value: -14.4 +/- 19.94); format: toxicity, organism-based; conditions: in vivo, 0.05 h
[4] = target: T1, Cholinesterase (Equus caballus, UniProt P81908); experiment: Irreversible inhibition of equine serum BuChE assessed as second order carbamylation rate constant using S-butyrylthiocholine iodide as substrate preincubated up to 45 mins followed by substrate addition measured after 5 mins
How it was run: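 Equine BChE, pH 8, 37°C, was preincubated for 1, 2, 4, 8, 15, 30 and 45 min with inhibitor at 1×10^-7 to 5×10^-6 M (seven levels). Residual activity was read by Ellman with BTCh and normalised to a water control at each time. kobs came from a one-phase exponential decay fit; k_I1 came from the linear kobs versus concentration relation.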

[5] = target: T2, Cholinesterase (Homo sapiens, UniProt P06276); experiment: Irreversible inhibition of human plasma BuChE assessed as second order carbamylation rate constant using S-butyrylthiocholine iodide as substrate preincubated up to 45 mins followed by substrate addition measured after 5 mins
How it was run: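 Diluted human plasma BChE was preincubated for 1–45 min with inhibitor at 5×10^-9, 1×10^-8, 2.5×10^-8 and 5×10^-8 M. Residual Ellman activity with BTCh at pH 8 was normalised to a water control. kobs came from a one-phase exponential fit; k_I1 came from the slope of kobs versus concentration.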

[6] = tested on: Mus musculus; experiment: Cardiotoxicity in Kunming mouse assessed as change in heart rate at 20 mg/kg, ip measured after 2 mins by electrocardiogram (reference value: -16.36 +/- 11.14); format: toxicity, organism-based; conditions: in vivo
[7] = tested on: Mus musculus; experiment: Cardiotoxicity in Kunming mouse assessed as change in heart rate at 20 mg/kg, ip measured after 34 mins by electrocardiogram (reference value: -35 +/- 23.88); format: toxicity, organism-based; conditions: in vivo
[8] = tested on: Mus musculus; experiment: Cardiotoxicity in Kunming mouse assessed as change in heart rate at 20 mg/kg, ip measured after 27 mins by electrocardiogram (reference value: -44.4 +/- 23.19); format: toxicity, organism-based; conditions: in vivo, 0.45 h
[9] = target: T2, Cholinesterase; experiment: Inhibition of human plasma BuChE using S-butyrylthiocholine iodide as substrate preincubated for 60 mins followed by substrate addition measured after 5 mins by Ellman's method
How it was run: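 Source was plasma from heparinised blood of one healthy donor, centrifuged at 1000 × g for 20 min at 25°C, stored at -80°C and diluted 150X. Ellman assay at pH 8 and 37°C with 60 min preincubation and seven inhibitor concentrations in water, 5×10^-8 to 5×10^-10 M. Triplicates.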

[10] = tested on: Mus musculus; experiment: Cardiotoxicity in Kunming mouse assessed as change in heart rate at 20 mg/kg, ip measured after 8 mins by electrocardiogram (reference value: -27.98 +/- 16.02); format: toxicity, organism-based; conditions: in vivo
[11] = tested on: Mus musculus; experiment: Cardiotoxicity in Kunming mouse assessed as change in heart rate at 20 mg/kg, ip measured after 1 mins by electrocardiogram (reference value: -4.04 +/- 7.52); format: toxicity, organism-based; conditions: in vivo
[12] = tested on: Mus musculus; experiment: Cardiotoxicity in Kunming mouse assessed as change in heart rate at 20 mg/kg, ip measured after 33 mins by electrocardiogram (reference value: -39.12 +/- 24.73); format: toxicity, organism-based; conditions: in vivo, 0.55 h
[13] = tested on: Mus musculus; experiment: Cardiotoxicity in Kunming mouse assessed as change in heart rate at 20 mg/kg, ip measured after 35 mins by electrocardiogram (reference value: -31.81 +/- 27.31); format: toxicity, organism-based; conditions: in vivo
[14] = tested on: Mus musculus; experiment: Cardiotoxicity in Kunming mouse assessed as change in heart rate at 20 mg/kg, ip measured after 25 mins by electrocardiogram (reference value: -43.17 +/- 15.26); format: toxicity, organism-based; conditions: in vivo
[15] = tested on: Mus musculus; experiment: Cardiotoxicity in Kunming mouse assessed as change in heart rate at 20 mg/kg, ip measured after 4 mins by electrocardiogram (reference value: -13.79 +/- 13.4); format: toxicity, organism-based; conditions: in vivo
[16] = tested on: Mus musculus; experiment: Cardiotoxicity in Kunming mouse assessed as change in heart rate at 20 mg/kg, ip measured after 28 mins by electrocardiogram (reference value: -49.06 +/- 20.71); format: toxicity, organism-based; conditions: in vivo
[17] = tested on: Mus musculus; experiment: Cardiotoxicity in Kunming mouse assessed as change in heart rate at 20 mg/kg, ip measured after 17 mins by electrocardiogram (reference value: -38.32 +/- 10.76); format: toxicity, organism-based; conditions: in vivo
[18] = tested on: Mus musculus; experiment: Cardiotoxicity in Kunming mouse assessed as change in heart rate at 20 mg/kg, ip measured after 9 mins by electrocardiogram (reference value: -31.96 +/- 17.01); format: toxicity, organism-based; conditions: in vivo, 0.15 h
[19] = target: T1, Cholinesterase; experiment: Inhibition of equine serum BuChE using S-butyrylthiocholine iodide as substrate preincubated for 60 mins followed by substrate addition measured after 5 mins by Ellman's method
How it was run: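 Equine serum BChE (0.1 U/mL) in 100 mM sodium phosphate, pH 8, was preincubated at 37°C for 60 min with seven inhibitor concentrations (top 1×10^-5 M; stocks in acetonitrile:water 1:9). Added mix contained BTCh 2.5 mM and DTNB 3.4 mM. A412 was read for 5 min at 37°C, with enzyme-free blank subtracted. Triplicates.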

[20] = tested on: Mus musculus; experiment: Cardiotoxicity in Kunming mouse assessed as change in heart rate at 20 mg/kg, ip measured after 14 mins by electrocardiogram (reference value: -38.12 +/- 19.53); format: toxicity, organism-based; conditions: in vivo
[21] = tested on: Mus musculus; experiment: Cardiotoxicity in Kunming mouse assessed as change in heart rate at 20 mg/kg, ip measured after 22 mins by electrocardiogram (reference value: -41.94 +/- 12.51); format: toxicity, organism-based; conditions: in vivo
[22] = tested on: Mus musculus; experiment: Cardiotoxicity in Kunming mouse assessed as change in heart rate at 20 mg/kg, ip measured after 36 mins by electrocardiogram (reference value: -32.32 +/- 25.52); format: toxicity, organism-based; conditions: in vivo, 0.6 h
[23] = tested on: Mus musculus; experiment: Cardiotoxicity in Kunming mouse assessed as change in heart rate at 20 mg/kg, ip measured after 12 mins by electrocardiogram (reference value: -40.39 +/- 20.17); format: toxicity, organism-based; conditions: in vivo, 0.2 h
[24] = tested on: Mus musculus; experiment: Cardiotoxicity in Kunming mouse assessed as change in heart rate at 20 mg/kg, ip measured after 16 mins by electrocardiogram (reference value: -38.67 +/- 10.18); format: toxicity, organism-based; conditions: in vivo
[25] = tested on: Mus musculus; experiment: Cardiotoxicity in Kunming mouse assessed as change in heart rate at 20 mg/kg, ip measured after 29 mins by electrocardiogram (reference value: -47.2 +/- 24.77); format: toxicity, organism-based; conditions: in vivo
[26] = tested on: Mus musculus; experiment: Cardiotoxicity in Kunming mouse assessed as change in heart rate at 20 mg/kg, ip measured after 21 mins by electrocardiogram (reference value: -40.23 +/- 16.21); format: toxicity, organism-based; conditions: in vivo, 0.35 h
[27] = tested on: Mus musculus; experiment: Cardiotoxicity in Kunming mouse assessed as change in heart rate at 20 mg/kg, ip measured after 15 mins by electrocardiogram (reference value: -35.14 +/- 24.5); format: toxicity, organism-based; conditions: in vivo, 0.25 h

Acetylcholinesterase, sequence (P22303 whole entry): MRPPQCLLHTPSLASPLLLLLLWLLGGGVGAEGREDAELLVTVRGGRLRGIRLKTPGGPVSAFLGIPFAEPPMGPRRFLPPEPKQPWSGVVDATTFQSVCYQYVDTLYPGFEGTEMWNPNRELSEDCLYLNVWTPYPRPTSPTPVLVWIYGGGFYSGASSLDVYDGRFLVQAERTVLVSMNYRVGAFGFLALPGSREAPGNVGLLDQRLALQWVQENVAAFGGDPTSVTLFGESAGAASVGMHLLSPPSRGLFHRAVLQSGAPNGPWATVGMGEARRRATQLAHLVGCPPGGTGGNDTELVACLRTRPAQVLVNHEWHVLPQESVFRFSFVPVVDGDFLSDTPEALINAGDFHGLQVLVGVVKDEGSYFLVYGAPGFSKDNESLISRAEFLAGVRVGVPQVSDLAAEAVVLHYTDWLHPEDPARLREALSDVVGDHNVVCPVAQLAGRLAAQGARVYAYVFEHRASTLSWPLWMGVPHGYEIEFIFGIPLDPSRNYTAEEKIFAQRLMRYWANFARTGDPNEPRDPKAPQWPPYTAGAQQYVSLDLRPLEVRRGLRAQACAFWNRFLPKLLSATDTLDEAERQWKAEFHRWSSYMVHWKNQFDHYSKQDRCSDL
T2 sequence (P06276 whole entry): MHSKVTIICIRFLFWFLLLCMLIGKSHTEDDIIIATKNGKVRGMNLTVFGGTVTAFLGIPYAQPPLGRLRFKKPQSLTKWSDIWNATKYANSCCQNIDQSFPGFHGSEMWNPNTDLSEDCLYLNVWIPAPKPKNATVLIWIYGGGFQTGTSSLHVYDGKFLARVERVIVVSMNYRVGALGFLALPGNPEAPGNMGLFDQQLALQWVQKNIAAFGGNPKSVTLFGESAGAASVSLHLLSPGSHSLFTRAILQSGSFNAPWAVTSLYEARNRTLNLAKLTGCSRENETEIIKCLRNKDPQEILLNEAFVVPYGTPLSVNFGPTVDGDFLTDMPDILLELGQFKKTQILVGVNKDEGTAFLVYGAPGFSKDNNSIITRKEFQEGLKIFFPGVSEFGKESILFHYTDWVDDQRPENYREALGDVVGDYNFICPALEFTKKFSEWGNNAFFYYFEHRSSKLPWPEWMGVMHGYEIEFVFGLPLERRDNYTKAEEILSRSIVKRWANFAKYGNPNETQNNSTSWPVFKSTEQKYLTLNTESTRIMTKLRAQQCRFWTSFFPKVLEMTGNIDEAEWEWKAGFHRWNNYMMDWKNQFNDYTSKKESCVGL
T1 sequence (P81908 whole entry): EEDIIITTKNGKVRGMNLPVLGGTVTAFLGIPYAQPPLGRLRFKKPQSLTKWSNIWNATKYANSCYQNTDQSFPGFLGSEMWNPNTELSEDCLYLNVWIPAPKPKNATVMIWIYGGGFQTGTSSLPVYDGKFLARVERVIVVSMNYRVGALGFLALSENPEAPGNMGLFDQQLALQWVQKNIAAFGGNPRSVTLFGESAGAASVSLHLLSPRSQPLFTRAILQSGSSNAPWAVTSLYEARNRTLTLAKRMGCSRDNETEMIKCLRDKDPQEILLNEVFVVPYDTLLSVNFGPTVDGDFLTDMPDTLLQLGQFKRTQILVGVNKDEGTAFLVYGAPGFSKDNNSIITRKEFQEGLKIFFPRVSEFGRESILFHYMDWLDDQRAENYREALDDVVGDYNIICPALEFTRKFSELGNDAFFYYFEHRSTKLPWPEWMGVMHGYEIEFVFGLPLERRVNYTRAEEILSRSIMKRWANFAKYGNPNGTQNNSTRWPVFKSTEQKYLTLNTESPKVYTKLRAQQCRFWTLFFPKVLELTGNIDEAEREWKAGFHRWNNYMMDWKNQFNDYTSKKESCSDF

Compound | IC50 [1] [nM] | Activity [2] [bpm] | Activity [3] [bpm] | Ki [4] [×10⁵ /M/min] | Ki [5] [×10⁵ /M/min] | Activity [6] [bpm] | Activity [7] [bpm] | Activity [8] [bpm] | IC50 [9] [nM] | Activity [10] [bpm] | Activity [11] [bpm] | Activity [12] [bpm] | Activity [13] [bpm] | Activity [14] [bpm] | Activity [15] [bpm] | Activity [16] [bpm] | Activity [17] [bpm] | Activity [18] [bpm] | IC50 [19] [nM] | Activity [20] [bpm] | further results
CCN(C)C(=O)Oc1cc(OC(=O)N(C)CC)cc(C(O)CNC(C)(C)CC)c1.Cl (stereo unspecified) | > 10000 | -3.93 | 0.93 | 1.49 | 73.3 | -1.28 | -5.5 | -4.43 | 7.12 | -4.23 | -0.1 | -2.93 | -11.4 | -0.22 | 2.55 | -7.52 | 4.98 | -5.8 | 116 | -4.15 | Activity [21]: 0.05 bpm; Activity [22]: -25.47 bpm; Activity [23]: -4.45 bpm; Activity [24]: 3.92 bpm; Activity [25]: -5.1 bpm; Activity [26]: 0.05 bpm; Activity [27]: -2.32 bpm
CCC(C)(C)NCC(O)c1cc(OC(=O)N(C)C)cc(OC(=O)N(C)C)c1.Cl (stereo unspecified) | > 10000 | -43.71 | -22.65 | 1.42 | 60 | -21.23 | -37.47 | -32.47 | 7.28 | -32.94 | -18.58 | -39.88 | -37.47 | -44.42 | -26.67 | -37.58 | -40.25 | -34.87 | 126 | -51.28 | Activity [21]: -41.75 bpm; Activity [22]: -36.32 bpm; Activity [23]: -46.97 bpm; Activity [24]: -42.02 bpm; Activity [25]: -37.74 bpm; Activity [26]: -41.83 bpm; Activity [27]: -49.12 bpm
CN(C)C(=O)Oc1cc(OC(=O)N(C)C)cc(C(O)CNC(C)(C)C)c1 (stereo unspecified) [BAMBUTEROL] | > 10000 | 15.31 | 2.1 | 1.44 | 77.7 | -2.66 | -6.04 | -1.54 | 4.29 | 9.76 | -2.81 | 4.05 | -2.92 | 30.43 | 3.77 | -15.03 | 45.59 | 0.55 | 119 | 39.93 | Activity [21]: 48.65 bpm; Activity [22]: -26.54 bpm; Activity [23]: 15.49 bpm; Activity [24]: 57.32 bpm; Activity [25]: -23.87 bpm; Activity [26]: 32.75 bpm; Activity [27]: 53.3 bpm
